# Only some compounds are listed: those with a hit (about 2.9% of all), similar ones and a draw of the others.
# CHO-K1 Ca antag: nonselective inhibitor or artifact in parental CHO-K1 cells. ATP-induced calcium, Fluo-8 fluorescence. 360,000 compounds, 0.6% hits. AID 602250. inhibition, % at 3 µM;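 active = inhibition above a per-plate cutoff, the plate's mean sample inhibition plus 3 SD, cut at about 24% in these data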
# CHO-K1 Ca PAM: nonselective activator or artifact in parental CHO-K1 calcium assay; ATP EC20, Fluo-8 calcium fluorescence; 0% at ATP EC20, 100% at ATP max; activation, % at 3 µM; AID 602247; 360,000 compounds, 0.02% hits;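 active = activation above the run cutoff, the mean activation of all test compounds plus 3 SD, cut at about 40% in these data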;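 note: peak over basal fluorescence ratio in a 140 s read after ATP addition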
# OX1R antag-1: blocks the human orexin 1 receptor; O43613; CHO/OX1R cells, Fluo-8 calcium fluorescence, orexin A; inhibition, % at 5 µM; 330,000 compounds, 0.43% hits; AID 434989;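 active = inhibition above its plate's threshold, mean inhibition of all tested compounds on the plate plus 3 SD, cut at about 37% in these data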
# Target sequence (O43613 whole entry, looked up): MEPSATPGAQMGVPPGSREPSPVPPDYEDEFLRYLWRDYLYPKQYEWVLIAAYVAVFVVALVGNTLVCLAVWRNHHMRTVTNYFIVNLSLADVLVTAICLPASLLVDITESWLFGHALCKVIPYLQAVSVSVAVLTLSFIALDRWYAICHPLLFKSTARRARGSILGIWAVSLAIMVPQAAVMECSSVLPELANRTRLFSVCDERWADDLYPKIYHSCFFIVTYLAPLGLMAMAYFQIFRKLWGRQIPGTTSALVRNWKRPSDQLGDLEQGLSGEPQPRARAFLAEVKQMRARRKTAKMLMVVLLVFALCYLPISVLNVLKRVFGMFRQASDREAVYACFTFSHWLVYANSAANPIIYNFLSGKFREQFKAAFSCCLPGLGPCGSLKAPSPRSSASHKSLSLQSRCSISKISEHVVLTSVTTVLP
# OX1R antag-2: antagonists of human orexin 1 receptor (OX1R); O43613; OX1R-expressing cells, FRET antagonist read-out; inhibition, % at 6.6 µM; 330,000 compounds, 1.8% hits; in the data active = inhibition mostly above about 38%, no sharp cut-off; inactive = mostly below about 40%
# M1 ag parental: M1 agonist counterscreen hit in parental CHO-K1 cells; Fluo-8 calcium fluorescence; scaled to maximal ATP response, vehicle zero; 360,000 compounds, 0.48% hits; activation, % at 3 µM; in the data active = activation above about 15%;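 note: untransfected CHO-K1 host cells lacking M1 receptor as counterscreen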
# CHO parental Ca: counter-screen: ATP calcium response change in parental CHO cells. 330,000 compounds, 0.63% hits. inhibition, % at 5.6 µM. parental CHO-K1, ATP-induced calcium, Fluo-8 fluorescence;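 active = inhibition above that plate's mean sample inhibition plus 3 SD, cut at about 26% in these data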
#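 Test system: parental CHO cells; detection: calcium-sensitive Fluo-8 fluorescence; evaluation: percent inhibition of calcium signal; also added: ATP as calcium-mobilizing challenge; repeats: one well per compound; control set: ATP-challenged DMSO wells low, unchallenged DMSO wells high; compound: single nominal dose of 5.6 µM per compound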
# OX1R HTRF confirm: confirmation of human orexin 1 receptor antagonists, HTRF format | shares compounds with OX1R antag-2 | OX1R-expressing cells, HTRF antagonist assay | inhibition, % at 6.6 µM | 1,800 compounds, 49% hits | AID 492964; in the data active = inhibition above about 55%;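 note: CHO cells expressing OX1R stimulated with orexin A at about EC80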
# CHO-K1 HTRF cnt: counter-screen: parental CHO-K1 HTRF response; parental CHO-K1 cells, HTRF counterscreen; AID 493232; inhibition, % at 6.6 µM; shares compounds with OX1R antag-2; 1,800 compounds, 48% hits; in the data active = inhibition above about 17%
# Numbers stand for hits; 0 = inactive; - = no result shown; + = active, no number.
SMILES,CHO-K1 Ca antag,CHO-K1 Ca PAM,OX1R antag-1,OX1R antag-2,M1 ag parental,CHO parental Ca,OX1R HTRF confirm,CHO-K1 HTRF cnt
CCN=C(N/N=C/c1ccc([N+](=O)[O-])cc1)SC,0,0,0,88.4,0,0,0,51.2
COc1ccc(NC(=S)Nc2ccc3nsnc3c2)cc1,0,0,0,87.7,0,0,0,39.9
Cc1ccc(CNC(=O)C2COc3ccccc3O2)cc1 (stereo not drawn),0,0,0,0,0,0,-,-
CC(C)(C)n1c(O)c2ccc(C(=O)N=NC(=O)c3ccccc3)cc2c1O,0,0,0,0,0,0,-,-
Cc1cc(C(=O)CSc2nnc(-c3cccs3)n2Cc2ccccc2)c(C)n1C,0,0,0,0,0,0,-,-
O=C(O)c1cccc2c1C(=O)c1cccc3snc-2c13,0,0,0,88,0,0,55,78
CN(c1ccc(O)cc1)c1nc(O)c(C2=c3ccccc3=NC2=O)s1,0,0,0,79,0,0,0,0
O=C(CCNS(=O)(=O)c1cccc2nsnc12)N1CCc2ccccc21,0,0,0,94.7,0,0,0,21.6
COc1ccc(N(C)C(=O)C2CCCN2S(=O)(=O)c2cccc3nsnc23)c(OC)c1 (stereo not drawn),0,0,0,0,0,0,-,-
Cc1c(C(=O)NN)nn(-c2ccc(Cl)cc2)c(=O)c1C#N,0,0,0,0,0,0,-,-
COC(=O)Nc1nn(-c2ccc(OC)cc2)c(=O)c(C#N)c1C,0,0,0,166,0,0,59,91
CCOC(=O)/C(C#N)=C\N(C)C,0,0,0,0,0,0,-,-
CC(C)(C)OC(=O)N/N=C\c1ccc([N+](=O)[O-])s1,0,0,0,88.3,0,0,0,44.3
COC(=O)Cn1c(=N)n(CCN2CCCCC2)c2ccccc21,0,0,0,96,0,0,0,0
Cc1cc2n(n1)C(c1sccc1C)Nc1ccccc1-2 (stereo not drawn),0,0,0,0,0,0,-,-
COc1cc(C#Cc2c(C=O)n(C)c3ccccc23)cc(OC)c1,0,0,0,0,0,0,-,-
COc1cc(/C=C/C(=O)OCC(=O)NCc2ccccc2OC)ccc1O,0,0,0,0,0,0,-,-
CC(Oc1ccc(Cl)cc1Cl)c1nc(-c2ccc(NC(=O)c3cccnc3)cc2)no1 (stereo not drawn),0,0,0,0,0,0,-,-
CN(C(=O)CSc1ncc(C(F)(F)F)cc1Cl)c1c(N)n(Cc2ccccc2)c(=O)[nH]c1=O,0,0,0,88.5,0,0,68.0,0
COc1ccc(NC(=O)CCC(=O)N/N=C/c2ccc([N+](=O)[O-])s2)cc1,0,0,0,80.6,0,0,0,44.8
OCC(Cc1ccccc1)Nc1c2ccccc2nc2ccccc12 (stereo not drawn),0,0,0,87.9,0,0,72.4,17.4
O=C(O)c1ccc2nc3c(nc2c1)-c1ccccc1C3=O,0,0,0,+,0,0,64.5,83.7
CC(C)n1cc(/C=C/c2cc[n+](C)cc2)c2ccccc21,0,0,-,-,0,-,-,-
NC(=O)N=Nc1c(O)[nH]c2ccc([N+](=O)[O-])cc12,0,0,0,102,0,0,0,63
CCN1C(=O)/C(=C/N(C(C)=O)c2ccccc2)N(c2ccccc2)C1=S,0,0,0,82,0,0,0,0
SMILES,CHO-K1 Ca antag,CHO-K1 Ca PAM,OX1R antag-1,OX1R antag-2,M1 ag parental,CHO parental Ca,OX1R HTRF confirm,CHO-K1 HTRF cnt
CC(=NCc1ccccc1)c1ccc(O)cc1O,0,0,-,-,0,-,-,-
NC(=O)C1CCN(C(=O)CNC(=O)c2ccccc2)CC1,0,0,0,0,0,0,-,-
Cn1ncc([N+](=O)[O-])c1C(=O)Nc1ccc(C2CCCCC2)cc1,0,0,0,0,0,0,-,-
Cc1ccc2nc3c(cc(C(=O)NCc4ccccc4)c(=N)n3CCCn3ccnc3)c(=O)n2c1,0,0,-,-,0,-,-,-
O=C(NCCc1cccs1)c1cccs1,0,0,0,0,0,0,-,-
Cc1nn(C)c2nc(-c3cccs3)cc(C(F)(F)F)c12,0,0,0,0,0,0,-,-
O=C1/C(=N\S(=O)(=O)c2cccs2)C([n+]2ccccc2)=C([O-])c2ccccc21,0,0,0,94.1,0,0,77.5,118.7
C=CCn1c(SCc2ccc(C(=O)NCCO)cc2)nc2sc(C)c(C)c2c1=O,0,0,0,0,0,0,-,-
Nc1c(CNCc2nnn(Cc3ccccc3)c2N)nnn1Cc1ccccc1,0,0,-,-,0,-,-,-
COc1cc(NC(=O)c2ccc(Cl)cc2)c2ncccc2c1,0,0,-,-,0,-,-,-
Cn1cc([N+](=O)[O-])c(C(=O)NNC(=O)c2ccc([N+](=O)[O-])cc2)n1,0,0,0,98.2,0,0,0,53.5
COc1cc2c(cc1OC)-c1cc3ccc4c(c3c[n+]1CC2)OCO4,0,0,0,79,0,0,0,75
COc1ccc(N2CCN(C(=O)CCS(=O)(=O)c3cccc4nsnc34)CC2)cc1,0,0,0,90.3,0,0,0,48.2
CCOc1cc(C(=O)NC(C)CCc2ccccc2)cc(OCC)c1OCC (stereo not drawn),0,0,0,0,0,0,-,-
COc1cccc(Nc2ncnc3c2cnn3-c2cccc(C)c2)c1,0,0,0,91.9,0,0,0,0
COc1cccc(CN(C)C(=O)c2cc(COc3c(F)cccc3F)on2)c1,0,0,0,0,0,0,-,-
CCOc1ccc(CCNc2nc3ccccc3n3c(C)nnc23)cc1OCC,0,0,0,0,0,0,-,-
CCCCN1C(=O)C(CC(=O)NCc2cccs2)CC(C(=O)N(C(C)C)C(C)C)=C1C (stereo not drawn),0,0,-,-,0,-,-,-
Cn1ccnc1Sc1ccc(C(N)=O)cc1[N+](=O)[O-],0,0,0,94,0,0,0,32
O=C(COc1ccc(C(=S)N2CCCC2)cc1)Nc1ccccc1C(F)(F)F,0,0,0,83,0,0,72,0
O=C(COC(=O)c1ccc([N+](=O)[O-])s1)NCc1ccc(F)cc1,0,0,0,89.1,0,0,0,48.0
CCOC(=O)c1c(C)[nH]c(C(=O)CN2C(=O)NC(C)(C)C2=O)c1C,0,0,-,-,0,-,-,-
O=C(Nc1ccc(-n2cc(Br)cn2)cc1)c1ccncc1,0,0,0,0,0,0,-,-
Cc1ccc(S(=O)(=O)NNc2c3ccccc3nc3ccc(Cl)cc23)cc1,0,0,-,-,0,-,-,-
COc1cccc(C=NNc2nc3ccccc3s2)c1OC,0,0,-,-,0,-,-,-

# Source: PubChem BioAssay
